Consider 10 compounds from ChEMBL document CHEMBL1126204, “Nucleic acid related compounds. 74. Synthesis and biological activity of 2'(and 3')-deoxy-2'(and 3')-methylenenucleoside analogues that function as mechanism-based inhibitors of S-adenosyl-L-homocysteine hydrolase and/or ribonucleotide reductase” (J Med Chem, 1992).

Test system in one assay: not listed separately
The assay is described as follows: In vitro inhibition of Molt/4f (Human T-lymphoblast) cell proliferation. It is filed as functional.
Conditions: not given
The procedure, abridged: (§1)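 Human Molt/4F, MT-4, and Raji cells (wild-type, TK⁻ or dCK⁻) in RPMI-1640 with 10% inactivated FCS, 2 mM L-glutamine and 0.075% NaHCO₃, seeded at 7.5 × 10⁵ cells/mL with compound (0.001–500 µM). Incubated 3 days at 37 °C in humidified CO₂; viable cells counted by Coulter counter. IC₅₀ = 50% reduction in viable cells; means of 2–4 independent experiments.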
By IC50 is commonly meant the midpoint of a concentration-inhibition curve. For `C=C1[C@@H](O)[C@H](n2cnc3c(O)ncnc32)O[C@@H]1CO`, the concentration for half-maximal inhibition (IC50) is greater than 200 µM.
The same measure, in the same setting: the result for `C=C1[C@H](n2cnc3c(S)nc(N)nc32)O[C@H](CO)[C@H]1O` reads 24 µM.
`C=C1[C@@H](O)[C@H](n2cnc3c(OC)nc(N)nc32)O[C@@H]1CO` registered an IC50 greater than 500 µM.
With `C=C1[C@@H](O)[C@H](n2cnc3c(SC)nc(N)nc32)O[C@@H]1CO`, the IC50 was greater than 500 µM.
For the compound `C=C1[C@@H](O)[C@H](n2cnc3c(N)ncnc32)O[C@@H]1CO`, the half-inhibitory concentration (IC50) was greater than 500 µM.
With `C=C1[C@H](n2cnc3c(N(C)C)nc(N)nc32)O[C@H](CO)[C@H]1O`, half-maximal inhibition (IC50) was put at 335 µM.
The compound `C=C1[C@@H](O)[C@H](n2cnc3c(Cl)nc(N)nc32)O[C@@H]1CO` registered an IC50 greater than 500 µM.
The compound `C=C1[C@@H](O)[C@H](n2cnc3c(N)nc(N)nc32)O[C@@H]1CO` returned a half-inhibitory concentration (IC50) greater than 200 µM.
As for `C=C1[C@@H](O)[C@H](n2cnc3c(O)nc(N)nc32)O[C@@H]1CO`, the concentration for half-maximal inhibition (IC50) is greater than 200 µM.
The compound `C=C1[C@H](n2cnc3c(OC)nc(N)nc32)O[C@H](CO)[C@H]1O` showed an IC50 of 23 µM.

The next assay concerns CEM (Homo sapiens). The assay is described as follows: Concentration required to inhibit the proliferation of human T-lymphocyte CEM/o cells by 50%.
Conditions: not given
Take `C=C1[C@@H](O)[C@H](n2cnc3c(N)nc(N)nc32)O[C@@H]1CO`: the IC50 is greater than 500 µM.

Test system in a further assay: not listed separately
The assay is described as follows: Concentration required to inhibit the proliferation of human T-lymphocyte CEM/AK-(Ado kinase deficient) cells by 50%. It is filed as functional.
Conditions: not given
The procedure, abridged:
(§2)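 Wild-type CEM and kinase-deficient sublines (AK⁻, dCK⁻, AK⁻/dCK⁻) grown in RPMI-1640 with 10% inactivated FCS, 2 mM L-glutamine and 0.075% NaHCO₃. Cells were exposed to compound at 0.001–500 µM for 3 days at 37 °C in humidified CO₂. Viable cells counted by Coulter counter; IC₅₀ = 50% reduction in viable cells. Mean of 2–4 independent experiments.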
For `C=C1[C@@H](O)[C@H](n2cnc3c(N)nc(N)nc32)O[C@@H]1CO`, the half-inhibitory concentration (IC50) is greater than 500 µM.
Same read-out and setting: the result for `C=C1[C@@H](O)[C@H](n2cnc3c(O)nc(N)nc32)O[C@@H]1CO` reads greater than 500 µM.

Test system in the next assay: not listed separately
The assay is described as follows: Concentration required to inhibit the proliferation of human T-lymphocyte CEM/AK-/dCK-(Ado and dCyd kinase deficient) cells by 50%. It is filed as functional.
Conditions: not given
The procedure, abridged: as §2
On to `C=C1[C@@H](O)[C@H](n2cnc3c(N)nc(N)nc32)O[C@@H]1CO`, for which the concentration for half-maximal inhibition (IC50) is greater than 500 µM.
`C=C1[C@@H](O)[C@H](n2cnc3c(O)nc(N)nc32)O[C@@H]1CO` yielded a concentration for half-maximal inhibition (IC50) greater than 500 µM.

Test system in a further assay: not listed separately
The assay is described as follows: In vitro inhibition of FM3A (murine carcinoma) cell proliferation. The settings on record: Mus musculus. Format: functional. The procedure, abridged: (§3)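 Murine FM3A or L1210 cells in Eagle's MEM with 10% inactivated FCS, 2 mM L-glutamine and 0.075% NaHCO₃, seeded at 5 × 10⁵ cells/mL with compound (0.001–500 µM). After 2 days at 37 °C in humidified CO₂, viable cells were counted with a Coulter counter. IC₅₀ = 50% fewer viable cells; mean of 2–4 experiments.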
With `C=C1[C@@H](O)[C@H](n2cnc3c(O)ncnc32)O[C@@H]1CO`, the IC50 was greater than 200 µM.
Still for that read-out and setting: to `C=C1[C@H](n2cnc3c(S)nc(N)nc32)O[C@H](CO)[C@H]1O` belongs 26 µM.
`C=C1[C@@H](O)[C@H](n2cnc3c(OC)nc(N)nc32)O[C@@H]1CO`: the IC50 is 439 µM. This IC50 is about 17-fold higher than that of the compound before.
Same read-out and setting: the result for `C=C1[C@@H](O)[C@H](n2cnc3c(SC)nc(N)nc32)O[C@@H]1CO` reads greater than 500 µM; that for `C=C1[C@@H](O)[C@H](n2cnc3c(N)ncnc32)O[C@@H]1CO`, 466 µM; that for `C=C1[C@H](n2cnc3c(N(C)C)nc(N)nc32)O[C@H](CO)[C@H]1O`, greater than 500 µM.
Take `C=C1[C@@H](O)[C@H](n2cnc3c(Cl)nc(N)nc32)O[C@@H]1CO`: the concentration for half-maximal inhibition (IC50) stood at 469 µM.
Compound `C=C1[C@@H](O)[C@H](n2cnc3c(N)nc(N)nc32)O[C@@H]1CO` had a concentration for half-maximal inhibition (IC50) greater than 200 µM.
`C=C1[C@@H](O)[C@H](n2cnc3c(O)nc(N)nc32)O[C@@H]1CO` yielded a 50% inhibitory concentration (IC50) greater than 200 µM.
In turn, `C=C1[C@H](n2cnc3c(OC)nc(N)nc32)O[C@H](CO)[C@H]1O` returned a 50% inhibitory concentration (IC50) of 41 µM.

Another assay deals with L1210. As to the kind of experiment: In vitro inhibition of L1210 (murine leukemia) cell proliferation. It is filed as functional, cell-based. To be noted: Mus musculus. The procedure, abridged:
as §3
On to `C=C1[C@@H](O)[C@H](n2cnc3c(O)ncnc32)O[C@@H]1CO`, for which the half-inhibitory concentration (IC50) was greater than 200 µM.
In turn, `C=C1[C@H](n2cnc3c(S)nc(N)nc32)O[C@H](CO)[C@H]1O` returned a half-maximal inhibitory concentration (IC50) of 20 µM.
`C=C1[C@@H](O)[C@H](n2cnc3c(OC)nc(N)nc32)O[C@@H]1CO` yielded a half-maximal inhibitory concentration (IC50) of 446 µM.
Regarding `C=C1[C@@H](O)[C@H](n2cnc3c(SC)nc(N)nc32)O[C@@H]1CO`, the half-inhibitory concentration (IC50) is greater than 500 µM.
In turn, `C=C1[C@@H](O)[C@H](n2cnc3c(N)ncnc32)O[C@@H]1CO` had a concentration for half-maximal inhibition (IC50) of 228 µM.
In turn, `C=C1[C@H](n2cnc3c(N(C)C)nc(N)nc32)O[C@H](CO)[C@H]1O` yielded a half-maximal inhibitory concentration (IC50) of 454 µM.
On the same count and under the same terms, the result for `C=C1[C@@H](O)[C@H](n2cnc3c(Cl)nc(N)nc32)O[C@@H]1CO` reads 441 µM.
As to `C=C1[C@@H](O)[C@H](n2cnc3c(N)nc(N)nc32)O[C@@H]1CO`, the IC50 was greater than 200 µM.
On the same count and under the same terms, to `C=C1[C@@H](O)[C@H](n2cnc3c(O)nc(N)nc32)O[C@@H]1CO` belongs greater than 200 µM; to `C=C1[C@H](n2cnc3c(OC)nc(N)nc32)O[C@H](CO)[C@H]1O`, 10 µM.

Test system in the next assay: not listed separately
As to the kind of experiment: Concentration required to inhibit the proliferation of human T-lymphocyte CEM/dCK-(dCyd kinase deficient) cells by 50%. Format: functional.
Conditions: not given
The procedure, abridged: as §2
`C=C1[C@@H](O)[C@H](n2cnc3c(N)nc(N)nc32)O[C@@H]1CO`: the IC50 was greater than 500 µM.
Still for that read-out and setting: the result for `C=C1[C@@H](O)[C@H](n2cnc3c(O)nc(N)nc32)O[C@@H]1CO` reads greater than 500 µM.

The test system of the next assay is CEM (Homo sapiens). The assay is described as follows: Concentration required to inhibit the proliferation of human T-lymphocyte CEM/o cells by 50%.
Conditions: not given
The source holds these as a separate data set.
Take `C=C1[C@@H](O)[C@H](n2cnc3c(O)nc(N)nc32)O[C@@H]1CO`: the IC50 was greater than 500 µM.

The next assay concerns MT4. The assay is described as follows: In vitro inhibition of MT-4 (Human T-lymphocyte) cell proliferation. It is filed as functional, cell-based.
Conditions: not given
The procedure, abridged:
as §1
As to `C=C1[C@@H](O)[C@H](n2cnc3c(O)ncnc32)O[C@@H]1CO`, the IC50 is greater than 200 µM.
In the case of `C=C1[C@H](n2cnc3c(S)nc(N)nc32)O[C@H](CO)[C@H]1O`, the half-inhibitory concentration (IC50) stood at 0.48 µM.
For `C=C1[C@@H](O)[C@H](n2cnc3c(OC)nc(N)nc32)O[C@@H]1CO`, the IC50 was greater than 500 µM.
Take `C=C1[C@@H](O)[C@H](n2cnc3c(SC)nc(N)nc32)O[C@@H]1CO`: the IC50 is greater than 500 µM.
`C=C1[C@@H](O)[C@H](n2cnc3c(N)ncnc32)O[C@@H]1CO` returned a concentration for half-maximal inhibition (IC50) of 43 µM.
On to `C=C1[C@H](n2cnc3c(N(C)C)nc(N)nc32)O[C@H](CO)[C@H]1O`, for which the concentration for half-maximal inhibition (IC50) was greater than 500 µM.
On the same count and under the same terms, to `C=C1[C@@H](O)[C@H](n2cnc3c(Cl)nc(N)nc32)O[C@@H]1CO` belongs greater than 500 µM.
In the case of `C=C1[C@@H](O)[C@H](n2cnc3c(N)nc(N)nc32)O[C@@H]1CO`, the half-inhibitory concentration (IC50) is greater than 200 µM.
The compound `C=C1[C@@H](O)[C@H](n2cnc3c(O)nc(N)nc32)O[C@@H]1CO` showed an IC50 greater than 200 µM.
For `C=C1[C@H](n2cnc3c(OC)nc(N)nc32)O[C@H](CO)[C@H]1O`, the half-inhibitory concentration (IC50) came to 180 µM.
